# PAFAH2 inh – inhibitors of human PAFAH2 | Q99487 | recombinant PAFAH2, FP-rhodamine activity probe, fluorescence polarization | inhibition, % at 3.39 µM | 340,000 compounds, 0.99% hits | AID 492956;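 active = inhibition above the mean over all tested compounds plus 3 SD, cut at about 30% in these data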;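 note: inhibitors block probe labeling of enzyme so polarization drops; 0% = enzyme with DMSO and 100% = wells lacking PAFAH2 protein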
# pPAFAH FP inh – pPAFAH (human) enzyme inhibition; 330,000 compounds, 1.5% hits; Q13093; inhibition, % at 3.39 µM; AID 463082; recombinant pPAFAH, FP-rhodamine probe fluorescence polarization;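 active = inhibition above the mean inhibition across the screen plus 3 SD, cut at about 25% in these data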;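 note: inhibitors block binding of the rhodamine activity-based probe so polarization drops; 0% = enzyme with DMSO and 100% = wells lacking pPAFAH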
# Target sequence (Q13093 whole entry, looked up): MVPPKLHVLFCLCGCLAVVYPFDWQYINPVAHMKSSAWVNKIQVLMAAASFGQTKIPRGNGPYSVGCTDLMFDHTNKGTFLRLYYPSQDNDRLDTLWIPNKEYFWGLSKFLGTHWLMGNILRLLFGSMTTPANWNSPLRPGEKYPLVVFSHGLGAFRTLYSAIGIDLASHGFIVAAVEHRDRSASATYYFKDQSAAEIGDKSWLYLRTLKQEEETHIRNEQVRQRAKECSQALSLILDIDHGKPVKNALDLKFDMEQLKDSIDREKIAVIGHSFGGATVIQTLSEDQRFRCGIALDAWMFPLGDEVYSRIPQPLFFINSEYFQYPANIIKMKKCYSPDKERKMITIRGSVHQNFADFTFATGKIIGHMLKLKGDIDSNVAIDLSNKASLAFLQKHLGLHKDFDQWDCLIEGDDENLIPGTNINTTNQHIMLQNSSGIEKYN
# ASAP1 GAP inh – inhibitors of human ASAP1 ArfGAP activity | ASAP1-stimulated ARF1 GTP hydrolysis, GDP FP detection | inhibition, % at 16.5 µM | AID 624377 | 360,000 compounds, 0.19% hits; in the data active = inhibition above about 25%;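 note: 0% = vehicle with enzyme and substrate and 100% = no enzyme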
# PAFAH1B2 inh – blocks human PAF acetylhydrolase 1b catalytic subunit 2; P68402; 340,000 compounds, 1.2% hits; inhibition, % at 3.39 µM; recombinant PAFAH1B2, FP-rhodamine activity probe, fluorescence polarization; AID 492953;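 active = inhibition above the mean of all tested compounds plus 3 SD, cut at about 24% in these data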;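 note: 0% = enzyme with DMSO and 100% = wells lacking PAFAH1B2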
# PAFAH1B3 FP inh – PAFAH1B3 (human) inhibition; Q15102; recombinant PAFAH1B3, FP-rhodamine probe, fluorescence polarization; inhibition, % at 3.39 µM; 340,000 compounds, 0.28% hits;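 active = inhibition above the screen-wide average of all tested compounds plus 3 SD, cut at about 25% in these data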;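 note: 0% = enzyme with DMSO only and 100% = wells lacking PAFAH1B3 protein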
# ARFGAP1 inhibitor – inhibits rat ARF GTPase activating protein 1; Arfgap1-stimulated ARF1 GTP hydrolysis, GDP FP detection; inhibition, % at 16.5 µM; 360,000 compounds, 0.26% hits;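 active = inhibition above a per-plate limit, mean inhibition of low control wells plus 3 SD, cut at about 25% in these data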;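 note: 0% = DMSO wells with enzyme and 100% = wells lacking Arfgap1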
#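 material = rat Arfgap1 catalytic domain, aa 1-136 | also added = human ARF1(Δ1-17)-GTP substrate | compound dosing = one concentration, 16.5 µM, DMSO 1.26% | times = GTP hydrolysis reaction 2 h at 25 °C | measured by = FP, GDP Alexa 633 tracer displaced from anti-GDP antibody, 620/688 nm | evaluation = percent inhibition of Arfgap1-stimulated GTP hydrolysis | replication = single well per compound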
# Active calls of the source: *; nt = no result given. Shown are actives, neighbours in structure and some others; about 2.8% of the full set was active somewhere.
SMILES,PAFAH2 inh,pPAFAH FP inh,ASAP1 GAP inh,PAFAH1B2 inh,PAFAH1B3 FP inh,ARFGAP1 inhibitor
COc1ccc(C(=O)N2CCN(c3ccccc3)CC2)cc1S(=O)(=O)NC1CC1,-3,nt,-13,-1,7,-8
COc1ccc(NC(=O)C(Cl)=C(Cl)Cl)cn1,-4,nt,-11,1,5,9
CC1CCN(S(=O)(=O)c2ccc(S(=O)(=O)N3CCCC3)cc2)CC1,-9,5,3,-1,-1,2
CSc1nc2ccc(NS(=O)(=O)c3ccc4c(c3)OCCO4)cc2s1,-1,30*,18,0,4,13
COc1ccc(-c2ccc(CCC(=O)O)n2Cc2ccco2)cc1,8,28*,-3,3,3,-6
COC(=O)c1[nH]c2ccc(C)cc2c1NC(=O)NC1CCCCC1,-1,0,-1,0,3,5
O=C(O)c1cc(O)c2c(c1)[C@@H]([C@H]1c3cc(C(=O)O)cc(O)c3C(=O)c3c(O[C@@H]4O[C@H](CO)[C@@H](O)[C@H](O)[C@H]4O)cccc31)c1cccc(OC3O[C@H](CO)[C@@H](O)[C@H](O)[C@H]3O)c1C2=O (stereo partly specified),86*,97*,6,78*,76*,11
CN(C)CCNC(=O)c1cccc(S(=O)(=O)Nc2ccc(F)cc2)c1,-7,25*,1,0,2,-3
CC1(C)CC(NC(=O)c2ccccc2F)CC(C)(C)N1,-4,5,5,5,2,-6
O=C1N(c2ccccc2)C(c2ccccc2)C12CCCCC2 (stereo unspecified),0,0,8,32*,10,0
O=C(CCNS(=O)(=O)c1ccccc1)OCC(=O)c1ccc(Cl)cc1,2,26*,-13,16,1,-5
Cc1ccc(-c2cc(-c3ccc(Cl)cc3)c(C#N)c(N)n2)o1,-2,25*,2,8,1,-2
CC1C(=O)N(Cc2cn(CCC3OCCCO3)nn2)CCS(=O)(=O)N1Cc1ccc(-c2ccc(F)nc2)cc1 (stereo unspecified),nt,nt,14,nt,nt,-3
NC(=O)COC(=O)CC12CC3CC(CC(Br)(C3)C1)C2,2,6,0,27*,9,2
O=C(O)CN1C(=O)/C(=C\c2cccc(OCc3ccc(Cl)cc3)c2)SC1=S,5,0,-9,62*,11,-13
COCCn1c(SCC(=O)NCCCN2CCCC2=O)nc2ccccc2c1=O,-2,0,12,-1,10,7
O=C(C(=O)c1cc(Br)ccc1O)c1cc(Br)ccc1O,13,nt,1,5,5,9
FC(F)(F)c1ccc2c(c1)NCC1CCCN21 (stereo unspecified),86*,27*,-1,1,22,-7
CC(=O)[C@@]1(O)Cc2c(O)c3c(c(O)c2[C@H](O[C@H]2C[C@H](N)[C@H](O)[C@H](C)O2)C1)C(=O)c1ccccc1C3=O,nt,nt,-2,nt,nt,11
O=C(CSc1ccc(Cl)cc1)Nc1ccc(N2CCN(C(=O)c3ccco3)CC2)cc1,11,20,1,26*,1,12
COc1cccc2c1C(=O)C=C(C)C2=O,3,1,10,2,11,7
CCOC(=O)c1c(N)sc(-c2ccccc2)c1C,3,34*,-3,-1,15,3
COc1ccc(CCNC(=O)C2CCN(S(=O)(=O)c3ccc(NC(C)=O)cc3)CC2)cc1OC,1,4,2,1,6,13
O=C(NCc1cccnc1)c1cc(C(=O)NCc2cccnc2)cc([N+](=O)[O-])c1,nt,nt,5,nt,nt,-5
CCCCn1c(O)c(/C=C/C=C/C=Nc2ccccc2)sc1=S,2,30*,-7,-9,-11,-1
COC1=C(Br)C(=O)c2ncccc2C1=O,48*,nt,47*,17,58*,22
CCCCCCCCN1C(=O)[C@H](CC(=O)NCc2ccc(OC)c(OC)c2)C[C@@]2(C(=O)OC)CC(C)(C)CC=C12,nt,nt,-1,nt,nt,6
CC(=O)N(C)c1ccc(NC(=O)CCN2C(=O)c3ccccc3C2=O)cc1,-3,9,-14,2,1,7
O=C(/C=C\c1ccco1)Nc1nc(-c2ccccc2)cs1,-7,-5,8,4,-4,5
CCOC(=O)c1c2c(n(-c3ccc(OC)cc3)c1C)C(=O)C(=O)c1ccccc1-2,56*,nt,nt,31*,77*,nt

# Source: PubChem BioAssay
